Test results reported in ChEMBL document CHEMBL1136923, “Highly potent, orally available anti-inflammatory broad-spectrum chemokine inhibitors” (J Med Chem, 2009).

Target: C-C chemokine receptor type 2 (Homo sapiens) (UniProt P41597)
Experiment: Antagonist activity at CCR2 in human THP1 cells assessed as inhibition of CCL2-induced chemotaxis after 2 hrs by microtiter format trans-well migration assay
Format: functional, cell-based
Settings: THP-1
Summary of the method: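 Microtiter trans-well migration assay in Gey's balanced salt solution with 1 mg/mL endotoxin-free BSA, no fetal calf serum. Migration ran 2 h at 37 °C. Compounds dissolved in DMSO and added to both top and bottom compartments, final DMSO 1%.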

Chain of C-C chemokine receptor type 2 (Homo sapiens) (P41597 whole entry, looked up): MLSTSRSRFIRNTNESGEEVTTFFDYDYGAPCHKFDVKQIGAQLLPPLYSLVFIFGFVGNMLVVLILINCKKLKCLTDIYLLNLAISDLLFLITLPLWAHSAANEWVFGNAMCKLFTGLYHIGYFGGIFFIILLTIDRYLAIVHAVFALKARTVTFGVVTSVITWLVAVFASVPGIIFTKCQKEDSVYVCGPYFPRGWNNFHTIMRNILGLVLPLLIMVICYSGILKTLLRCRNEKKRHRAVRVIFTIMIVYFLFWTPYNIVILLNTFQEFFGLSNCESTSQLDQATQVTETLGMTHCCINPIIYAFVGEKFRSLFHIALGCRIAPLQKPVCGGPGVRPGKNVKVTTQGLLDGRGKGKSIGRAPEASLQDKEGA

ED50 [nM]	SMILES
0.08	CC(C)CCC(C)(C)C(=O)N[C@H]1CCCCNC1=O
3	CCCCCCCCCCC(C)C(=O)N[C@H]1CCCCNC1=O (mixture of isomers; form 1)
0.8	O=C(CC12CC3CC(CC(C3)C1)C2)N[C@H]1CCCCNC1=O
0.07	CCC(C)(C)C(=O)N[C@H]1CCCCNC1=O
1	C=CCC(C)(C)C(=O)N[C@H]1CCCCNC1=O
15	CCCCCCCCCCCC(=O)N[C@H]1CCCCNC1=O
9	CC(CCl)(CCl)C(=O)N[C@H]1CCCCNC1=O
0.2	CC(C)=CCC(C)(C)C(=O)N[C@H]1CCCCNC1=O
0.5	O=C(N[C@H]1CCCCNC1=O)C1CCCCC1
5	CCCCCC1CCC(C(=O)N[C@H]2CCCCNC2=O)CC1 (stereo not given in full)
